This is an account of results in ChEMBL document CHEMBL3351398, “Discovery of a Potent and Selective DGAT1 Inhibitor with a Piperidinyl-oxy-cyclohexanecarboxylic Acid Moiety” (ACS Med Chem Lett, 2014).

For data set [1], the system named is Mus musculus. In words: Inhibition of plasma triglyceride accumulation in mouse at 10 mg/kg, po dosed 2 hrs before lipid challenge and measured at 18 hrs by lipid tolerance test. The class given is functional. The procedure, abridged: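 Mouse lipid tolerance test measuring plasma triglyceride excursion. Dosing was 10 mpk oral, with triglyceride reduction read at 18 h.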

In data set [2] the target is T1, Diacylglycerol O-acyltransferase 1 (Mus musculus, UniProt Q9Z2A7).
T1 sequence (Q9Z2A7 whole entry): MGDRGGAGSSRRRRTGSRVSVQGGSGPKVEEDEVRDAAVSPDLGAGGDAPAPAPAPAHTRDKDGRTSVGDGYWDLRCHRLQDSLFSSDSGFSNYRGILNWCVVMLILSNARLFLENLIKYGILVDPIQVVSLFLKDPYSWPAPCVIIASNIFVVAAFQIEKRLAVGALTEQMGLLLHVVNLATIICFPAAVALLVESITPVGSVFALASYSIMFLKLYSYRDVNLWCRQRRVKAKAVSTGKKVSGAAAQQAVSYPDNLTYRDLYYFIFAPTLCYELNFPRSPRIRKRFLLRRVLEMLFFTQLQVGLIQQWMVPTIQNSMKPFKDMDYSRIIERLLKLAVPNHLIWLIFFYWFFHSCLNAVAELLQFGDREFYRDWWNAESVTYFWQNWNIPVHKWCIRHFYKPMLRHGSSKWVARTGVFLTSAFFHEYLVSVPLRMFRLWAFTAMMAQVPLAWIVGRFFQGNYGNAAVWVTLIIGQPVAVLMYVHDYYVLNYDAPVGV
In words: Inhibition of mouse DGAT1.

Data set [3] concerns the target Adenosine receptor A2a (Homo sapiens, UniProt P29274). Description: Binding affinity to human A2A receptor. The procedure, abridged:
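Recombinant human A2A receptor was tested in an in-house radioligand competition binding assay. The value is reported as Ki.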

In data set [4] the target is T2, Sterol O-acyltransferase 1 (Homo sapiens, UniProt P35610).
T2 sequence (P35610 whole entry): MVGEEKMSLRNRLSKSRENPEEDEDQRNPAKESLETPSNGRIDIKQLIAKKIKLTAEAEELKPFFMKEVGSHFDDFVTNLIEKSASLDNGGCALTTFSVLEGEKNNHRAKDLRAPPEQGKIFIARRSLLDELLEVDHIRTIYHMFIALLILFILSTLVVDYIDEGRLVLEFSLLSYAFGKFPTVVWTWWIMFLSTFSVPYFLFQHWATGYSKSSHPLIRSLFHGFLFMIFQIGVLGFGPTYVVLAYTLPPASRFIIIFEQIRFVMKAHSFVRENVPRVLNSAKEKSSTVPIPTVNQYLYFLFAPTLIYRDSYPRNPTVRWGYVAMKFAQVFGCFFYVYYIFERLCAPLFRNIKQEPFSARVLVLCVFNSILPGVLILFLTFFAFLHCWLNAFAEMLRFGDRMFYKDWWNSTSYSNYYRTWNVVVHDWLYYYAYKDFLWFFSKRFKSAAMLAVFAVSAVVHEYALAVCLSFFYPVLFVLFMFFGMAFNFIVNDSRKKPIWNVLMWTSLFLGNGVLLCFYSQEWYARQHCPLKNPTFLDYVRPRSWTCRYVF
In words: Inhibition of human ACAT1.

The species named for data set [5] is Homo sapiens. In words: Selectivity index, ratio of Ki for human A2A receptor to KI IC50 for human DGAT1.
The target in data set [6] is Voltage-gated inwardly rectifying potassium channel KCNH2 (Homo sapiens, UniProt Q12809). Description: Displacement of radiolabeled MK499 from human ERG. The procedure, abridged: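 hERG off-target activity was measured in a competitive binding assay against radiolabeled MK-499. The value is reported as Ki.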
Chain of Voltage-gated inwardly rectifying potassium channel KCNH2 (Q12809 whole entry): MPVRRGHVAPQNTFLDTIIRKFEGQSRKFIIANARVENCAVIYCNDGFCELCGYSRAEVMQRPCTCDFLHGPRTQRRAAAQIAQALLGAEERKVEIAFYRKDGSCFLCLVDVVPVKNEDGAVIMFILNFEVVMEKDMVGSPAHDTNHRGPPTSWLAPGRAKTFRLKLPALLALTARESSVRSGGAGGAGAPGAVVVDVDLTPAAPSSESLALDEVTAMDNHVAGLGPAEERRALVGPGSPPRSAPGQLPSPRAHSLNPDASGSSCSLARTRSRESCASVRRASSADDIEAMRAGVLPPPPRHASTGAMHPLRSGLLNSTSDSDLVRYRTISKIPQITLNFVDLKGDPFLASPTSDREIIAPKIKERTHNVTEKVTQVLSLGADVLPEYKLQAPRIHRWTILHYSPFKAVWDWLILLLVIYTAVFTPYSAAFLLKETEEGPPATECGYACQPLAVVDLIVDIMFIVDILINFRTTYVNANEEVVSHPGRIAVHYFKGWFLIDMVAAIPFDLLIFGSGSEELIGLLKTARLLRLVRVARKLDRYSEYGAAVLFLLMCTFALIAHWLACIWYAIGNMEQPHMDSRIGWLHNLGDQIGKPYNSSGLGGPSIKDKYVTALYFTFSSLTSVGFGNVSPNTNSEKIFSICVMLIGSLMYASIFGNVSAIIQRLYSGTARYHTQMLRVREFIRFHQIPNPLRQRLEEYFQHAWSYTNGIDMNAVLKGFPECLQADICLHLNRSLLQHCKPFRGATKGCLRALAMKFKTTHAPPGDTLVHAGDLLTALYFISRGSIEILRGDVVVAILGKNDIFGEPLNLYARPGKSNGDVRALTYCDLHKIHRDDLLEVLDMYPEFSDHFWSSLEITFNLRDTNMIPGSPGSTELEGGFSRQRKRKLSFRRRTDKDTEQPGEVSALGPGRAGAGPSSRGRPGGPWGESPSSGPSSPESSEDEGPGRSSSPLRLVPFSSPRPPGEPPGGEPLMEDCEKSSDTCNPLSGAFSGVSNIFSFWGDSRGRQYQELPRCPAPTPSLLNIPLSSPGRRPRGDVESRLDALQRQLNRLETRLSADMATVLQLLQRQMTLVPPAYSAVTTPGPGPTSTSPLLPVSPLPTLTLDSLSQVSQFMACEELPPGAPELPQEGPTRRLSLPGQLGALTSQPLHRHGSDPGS
For data set [7], the target named is T3, Diacylglycerol O-acyltransferase 1 (Homo sapiens, UniProt O75907).
T3 sequence (O75907 whole entry): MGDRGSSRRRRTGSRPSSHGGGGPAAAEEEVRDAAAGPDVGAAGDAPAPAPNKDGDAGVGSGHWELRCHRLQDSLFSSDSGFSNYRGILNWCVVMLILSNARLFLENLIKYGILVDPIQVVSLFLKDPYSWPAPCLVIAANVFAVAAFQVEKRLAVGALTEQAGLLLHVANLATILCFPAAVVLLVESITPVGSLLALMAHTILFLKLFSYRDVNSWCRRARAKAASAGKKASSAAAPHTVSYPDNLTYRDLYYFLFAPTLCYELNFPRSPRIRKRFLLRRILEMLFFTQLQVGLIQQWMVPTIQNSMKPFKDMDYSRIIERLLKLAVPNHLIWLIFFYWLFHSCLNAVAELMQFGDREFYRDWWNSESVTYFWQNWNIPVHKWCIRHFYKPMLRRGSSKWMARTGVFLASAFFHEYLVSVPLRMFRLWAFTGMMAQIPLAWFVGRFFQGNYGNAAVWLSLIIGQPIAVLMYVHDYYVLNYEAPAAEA
Description: Inhibition of human DGAT1.

The target in data set [8] is T4, Sterol O-acyltransferase 1 (Homo sapiens) (UniProt P35610).
T4 sequence (whole entry): T2 sequence (P35610 whole entry)
In words: Inhibition of human ACAT1 at 10 uM. In outline: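 Human ACAT1 inhibition was tested at a single concentration of 10 μM. The value is reported as percent inhibition.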

Data set [9] deals with Rattus norvegicus. Description: Inhibition of plasma triglyceride accumulation in Sprague-Dawley rat at 10 mg/kg, po dosed 2 hrs before lipid challenge and measured at 18 hrs by lipid tolerance test. In kind it is functional.
For data set [10], the system named is Homo sapiens. In words: Reduction in fasting triglyceride levels in familial chylomicronemia syndrome patient at 20 mg dosed daily. The class given is functional.
Data set [11] can be described thus: Solubility in PBS buffer at pH 2. In kind it is physicochemical. The procedure, abridged: (§1)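 High-throughput solubility test in PBS buffer at pH 2 and at pH 7. Free form and salt forms (TFA, formate, ammonium) were tested separately.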
The nature of data set [12]: Solubility in PBS buffer at pH 7. In kind it is physicochemical. In outline:
as §1

Data set [13] has as its system Mus musculus. Description: Reduction in cumulative body weight gain in DGAT1 knockout mouse at 10 mg/kg, po dosed daily for 6 days. In kind it is functional, organism-based. Further details: dose 10 mg/kg. The procedure, abridged: (§2)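 Wild-type and DGAT1 knockout mice were dosed daily at 10 mpk for six days. Cumulative body weight gain and food intake were compared with vehicle-treated groups.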

Data set [14] relates to Mus musculus. In words: Reduction in cumulative body weight gain in wild type mouse at 10 mg/kg, po dosed daily for 6 days measured starting from day 3. The class given is functional, organism-based. Further details: dose 10 mg/kg. The procedure, abridged: as §2
Data set [15] concerns Mus musculus. In words: Reduction in food intake in wild type mouse at 10 mg/kg, po dosed daily for 6 days measured starting from day 3. The class given is functional, organism-based. More on the design: dose 10 mg/kg. In outline:
(§3)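 Wild-type and DGAT1 knockout mice were dosed daily at 10 mpk for six days. Cumulative body weight gain and food intake were compared with vehicle-treated groups of the same genotype.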

In data set [16] the test system is Mus musculus. Description: Reduction in food intake in DGAT1 knockout mouse at 10 mg/kg, po dosed daily for 6 days. The class given is functional, organism-based. Further details: dose 10 mg/kg. The procedure, abridged:
as §3

SMILES strings stand for the structures. Calls of active or inactive are those of the source. The calls are words filed in the database; no cut-off is given here.

Chain of Adenosine receptor A2a (P29274 whole entry): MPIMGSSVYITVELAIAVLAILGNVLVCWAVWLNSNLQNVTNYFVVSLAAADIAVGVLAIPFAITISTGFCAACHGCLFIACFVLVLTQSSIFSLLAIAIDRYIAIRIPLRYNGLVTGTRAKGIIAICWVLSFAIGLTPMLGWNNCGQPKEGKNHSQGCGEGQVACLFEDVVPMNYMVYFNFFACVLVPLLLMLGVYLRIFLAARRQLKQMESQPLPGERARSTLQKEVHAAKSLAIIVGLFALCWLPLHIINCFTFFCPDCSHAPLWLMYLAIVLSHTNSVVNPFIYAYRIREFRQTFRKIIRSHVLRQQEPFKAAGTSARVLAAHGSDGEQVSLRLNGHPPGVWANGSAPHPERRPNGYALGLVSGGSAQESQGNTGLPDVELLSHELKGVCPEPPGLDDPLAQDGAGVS

Turning to `O=C(O)[C@H]1CC[C@@H](OC2CCN(c3ccc(-c4nc5cc(C(F)(F)F)ccc5[nH]4)cn3)CC2)CC1`, in data set [1], the inhibition in vivo (in general, the drop in the measured response relative to a control, in per cent) at 10 mg/kg worked out at 75%. In addition, the values for the IC50 in [2], in data set [4] and in data set [7] were 0.008 µM, greater than 10 µM and 0.0025 µM, respectively. Further, the Ki (in general, a dissociation constant, usually derived from enzyme kinetics or from competition with a known ligand) in [3] is 8 µM; in [6] it was 7 µM. In addition, the Selectivity ratio in data set [5] was greater than 1000. In addition, in data set [8], the inhibition (usually the change of the read-out against control, counted positive when it falls) came out at 22%.
`CC1(C)Oc2ncnc(N)c2N=C1c1ccc([C@H]2CC[C@H](CC(=O)O)CC2)cc1` registered an inhibition in vivo at 10 mg/kg in [9] of 100%.
For `O=C(O)[C@H]1CC[C@H](OC2CCN(c3ccc(-c4nc5cc(Cl)ccc5[nH]4)cn3)CC2)CC1`, the inhibition in vivo at 10 mg/kg in [1] is 75%. Moreover, the IC50 (as a rule, the point on the concentration scale where inhibition reaches its midpoint) was 0.029 µM in data set [2], greater than 10 µM in data set [4] and 0.0029 µM in [7]. For the same molecule, the Ki in data set [3] was determined as 3.5 µM; in data set [6] it was 4 µM. The Selectivity ratio in [5] is greater than 1000. Also, the inhibition in data set [8] came out at 4%.
For the molecule `O=C(O)C[C@H]1CC[C@H](c2ccc(-c3ccc(Nc4ccc(C(F)(F)F)nc4)cn3)cc2)CC1` [PRADIGASTAT], the “inhibition (INH)” value in [10] was determined as 40%.
Regarding `O=C(O)C(F)(F)F.O=C(O)[C@H]1CC[C@H](OC2CCN(c3ccc(-c4nc5cc(C(F)(F)F)ccc5[nH]4)cn3)CC2)CC1`, the solubility (usually how much of the substance goes into solution per volume) in data set [11] is 130 µM; in data set [12], 151 µM.
Regarding `O=C(O)[C@H]1CC[C@H](OC2CCN(c3ccc(-c4nc5cc(F)ccc5[nH]4)cn3)CC2)CC1`, the concentration for half-maximal inhibition (IC50) in data set [2] is 0.11 µM; in data set [4], greater than 10 µM. Besides, the Ki in data set [3] was 9.7 µM; in data set [6], greater than 60 µM. Besides, the inhibition in [8] worked out at 5%.
For `O=C(O)[C@H]1CC[C@H](OC2CCN(c3ccc(-c4nc5cc(C(F)(F)F)ccc5[nH]4)cn3)CC2)CC1`, the outcome in data set [13] and in data set [16] was inactive. Moreover, the outcome in data set [14] and in [15] was Active. Also, the Selectivity ratio in [5] is greater than 1000. The inhibition in [8] is 23%.
With `O=C(O)[C@H]1CC[C@@H](OC2CCN(c3ccc(-c4nc5cc(Cl)ccc5[nH]4)cn3)CC2)CC1`, at 10 mg/kg the inhibition in vivo in data set [1] was 52%. Further, the IC50 in data set [2] is 0.011 µM; in data set [4], greater than 10 µM; in [7], 0.0022 µM. In [6], the Ki was 15 µM. In [8], the inhibition came to 13%.
Regarding `O=C(O)[C@H]1CC[C@@H](OC2CCN(c3ccc(-c4nc5cc(F)ccc5[nH]4)cn3)CC2)CC1`, in data set [1], the inhibition in vivo at 10 mg/kg worked out at 55%. Further, the concentration for half-maximal inhibition (IC50) is 0.026 µM in data set [2], greater than 10 µM in data set [4] and 0.0058 µM in data set [7]. Further, the Ki in data set [3] was greater than 10 µM; in data set [6], 11 µM. Moreover, the Selectivity ratio in [5] was greater than 1000. Moreover, the inhibition in data set [8] is -2%.
